Screening results (PubChem BioAssay)
Sampled rows, rich in hits. Any-hit rate of the full collection: about 5.5%.
Yeast lifespan up = compounds extending yeast replicative lifespan, primary screen, S. cerevisiae, OD615. S. cerevisiae growth with nicotinamide; deaD strain in restrictive glucose medium. inhibition of the nicotinamide effect, % at 10 µM. 0.68% of 130,000 active. AID 775, 2007;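 active = inhibition above a set limit, placed 3 SD over the median of all compounds, cut at about 26% in these data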
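Assay system: DeaD-strain S. cerevisiae. Medium: CSMM-D glucose medium, restrictive. Reagent: nicotinamide, 1.5 mM, co-present with compound. Compound: 10 µM single point, 0.25% DMSO. Schedule: culture preincubation 4 h, compound exposure 48 h, both 30 °C. Detection: absorbance at 615 nm.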
BB579 growth dn = growth inhibitors of yeast BB579 in restrictive medium, primary screen, yeast lifespan-shortening project, S. cerevisiae. OD615, 48 h. inhibition, % at 10 µM. 0.51% of 140,000 active;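 active = inhibition above a set limit, 3 SD over the mean compound inhibition, cut at about 44% in these data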
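Assay system: S. cerevisiae DeaD strain BB579 yeast. Medium: CSMM-D restrictive synthetic medium containing dextrose (glucose). Times: 4 h cell preincubation, 48 h compound exposure, 30 °C humidified. Signal: OD615 turbidity measurement. Benchmarks: positive control amphotericin B 10 µg/mL.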
WT yeast gro inh = growth inhibition of WT strain, primary screen, mitochondrial fusion inhibitor project, WT and mutant strains, chemical genetic. inhibition, % at 10 µM. mitochondrial fusion phenotypic screen. 2.1% of 190,000 active; in the data active = inhibition above about 58%; tested in S. cerevisiae
RAM inhibit = inhibitors of the yeast RAM network, primary screen, dse1pr::URA3 reporter, 5-FOA selection; inhibition, % at 50 µM; S. cerevisiae dse1pr::URA3 reporter, 5-FOA growth OD615, 2 d; analog-sensitive cbk1-as2 kinase mutant strain; 1.8% of 190,000 active;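 active = inhibition above a set limit, 3 SD over mean compound inhibition, cut at about 8.4% in these data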;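 note: inhibition rescues growth on 5-FOA so higher OD means more RAM inhibition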
KCC2 mod = KCC2 cotransporter modulators, thallium flux, primary screen, cell-based, HEK293 KCC2, FluoZin-2 fluorescence, MLSMR; Solute carrier family 12 member 5 (Homo sapiens), Q9H2X9; KCC2 cells, thallium flux FluoZin-2 fluorescence; B-score of Tl+ flux slope (higher = more flux/activation; lower = inhibition) at 10 µM; 2.2% of 190,000 active; AID 1456, 2008;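 active = thallium flux slope and its plate-corrected score both differing from the plate sample mean at a set confidence after two filtering rounds, in either direction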;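 note: slope of fluorescence scaled to starting intensity during 10 to 20 s after thallium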
Target sequence (Q9H2X9 whole entry, looked up): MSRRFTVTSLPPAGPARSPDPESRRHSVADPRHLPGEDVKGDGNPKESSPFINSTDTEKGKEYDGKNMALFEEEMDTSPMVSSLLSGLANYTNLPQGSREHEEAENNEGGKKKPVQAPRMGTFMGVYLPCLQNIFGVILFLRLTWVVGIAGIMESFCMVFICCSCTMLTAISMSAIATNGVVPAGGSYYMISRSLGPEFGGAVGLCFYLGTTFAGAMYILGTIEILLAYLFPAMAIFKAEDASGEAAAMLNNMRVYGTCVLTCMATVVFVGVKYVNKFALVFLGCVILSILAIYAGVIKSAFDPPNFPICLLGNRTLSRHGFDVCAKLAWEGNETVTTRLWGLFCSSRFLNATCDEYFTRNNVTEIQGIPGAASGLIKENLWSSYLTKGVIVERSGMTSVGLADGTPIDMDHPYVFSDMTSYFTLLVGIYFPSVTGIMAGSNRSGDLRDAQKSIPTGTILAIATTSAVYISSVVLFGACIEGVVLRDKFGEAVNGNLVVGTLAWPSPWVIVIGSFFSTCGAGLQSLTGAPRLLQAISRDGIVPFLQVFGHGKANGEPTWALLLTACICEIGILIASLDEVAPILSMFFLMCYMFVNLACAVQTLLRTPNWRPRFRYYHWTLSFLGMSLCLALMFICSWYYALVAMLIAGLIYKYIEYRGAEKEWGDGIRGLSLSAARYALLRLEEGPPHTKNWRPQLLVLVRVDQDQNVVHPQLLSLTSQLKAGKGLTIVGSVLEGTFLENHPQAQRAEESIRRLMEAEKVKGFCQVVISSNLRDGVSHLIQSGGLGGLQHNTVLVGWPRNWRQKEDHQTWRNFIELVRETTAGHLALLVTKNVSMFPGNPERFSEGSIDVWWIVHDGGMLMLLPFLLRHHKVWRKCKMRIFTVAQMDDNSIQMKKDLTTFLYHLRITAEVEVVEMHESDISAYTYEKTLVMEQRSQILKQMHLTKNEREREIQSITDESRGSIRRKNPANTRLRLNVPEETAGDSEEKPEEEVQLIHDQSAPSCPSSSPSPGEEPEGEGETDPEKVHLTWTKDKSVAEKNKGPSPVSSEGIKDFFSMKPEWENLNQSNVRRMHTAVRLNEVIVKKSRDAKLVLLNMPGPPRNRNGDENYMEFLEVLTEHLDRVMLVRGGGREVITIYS
KCC2 secondary = KCC2 modulators in sodium-free buffer, confirmation, cell-based, HEK293 KCC2, thallium flux, secondary assay. shares compounds with KCC2 mod. FluoZin2 fluorescence; hits give high values. normalised thallium flux (F/F0 slope) at 10 µM. 15% of 3,700 active. AID 1713, 2009;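 active = thallium flux slope above the same plate's solvent-only control mean plus 3 SD; inconclusive = the two replicate wells disagree; inactive = no significant difference from solvent-only control wells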
KCC2 bumet counter = thallium flux persisting under bumetanide in KCC2 cells, confirmation, counter-screen for KCC2 modulator project, cell-based, HEK293 KCC2, FluoZin2, secondary assay 3. shares compounds with KCC2 mod. HEK293-KCC2 + bumetanide/ouabain; hits give high values. normalized thallium flux at 10 µM. 49% of 3,700 active. AID 1714, 2009;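 active = thallium entry rate above the same plate's blocked-transporter control wells by more than 3 SD; inconclusive = the two repeat wells disagree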;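 note: raw slope of fluorescence over initial fluorescence between 10 and 20 s after thallium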
KCC2 sec2 = KCC2 modulators without ouabain present, confirmation, cell-based, HEK293 KCC2, thallium flux, FluoZin2, secondary assay 2; shares compounds with KCC2 mod; normalized thallium flux at 10 µM; AID 1715, 2009; 23% of 3,700 active; thallium flux FluoZin2 fluorescence; actives lie on both sides; F/F0 rise rate, 10–20 s post-thallium;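 active = thallium flux slope more than 3 SD above or below the plate's solvent-only control mean, mostly below; inconclusive = the two repeat wells disagreed; inactive = no significant shift from solvent-only controls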
HEK counter1 = thallium flux modulation in parental HEK cells, confirmation, counter-screen for KCC2 modulator project, cell-based, counterscreen 1; AID 1716, 2009; shares compounds with KCC2 mod; HEK293 parental cells, thallium flux FluoZin2, ouabain; baseline-ratio fluorescence slope, 10–20 s after thallium; thallium flux rate (normalised fluorescence) at 10 µM; 46% of 3,700 active;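 active = thallium flux rate significantly above the same plate's solvent-only control wells, beyond their mean plus 3 SD; inconclusive = the two replicate wells gave conflicting results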
KCC2 retest ouab = KCC2 inhibitors and activators, ouabain retest, confirmation, HEK-KCC2 cells; 48% of 3,700 active; AID 1717, 2009; shares compounds with KCC2 mod; HEK293-KCC2, thallium flux FluoZin2 fluorescence; bidirectional: low = inhibitor, high = activator; raw Tl+ flux slope (below DMSO = inhibition, above = activation) at 10 µM;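 active = thallium flux slope beyond 3 SD from same-plate DMSO control mean in most replicates, usually higher, sometimes lower; inconclusive = repeat tests gave conflicting results; inactive = no significant difference from controls in most replicates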;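 note: slope of initial-normalized fluorescence between seconds 10 and 20 after thallium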
HEK293 Tl flux2 = native HEK Tl+ uptake effects, second counter-screen – HEK cells, counterscreen 2, counter-screen for KCC2 modulator project, confirmation; shares compounds with KCC2 mod; HEK293 parental, thallium flux FluoZin-2 fluorescence slope; thallium flux slope at 10 µM; 33% of 3,700 active; AID 1718, 2009;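 active = thallium flux slope above the same plate's solvent-control mean plus 3 SD in both duplicate wells; inconclusive = duplicate wells that disagreed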;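 note: run without ouabain in cells lacking the KCC2 cotransporter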
Of the large screens only hits and unclear results are named; the others gave an inactive call (follow-up assays come after a bar, where shown).

CCOc1[nH]n(-c2ccccc2)c(=O)c1C=Nc1ccc(OC)cc1	RAM inhibit 9.0, KCC2 mod 4.1 (no result: Yeast lifespan up, BB579 growth dn) | KCC2 secondary inactive | KCC2 bumet counter 0.01 | KCC2 sec2 inactive | HEK counter1 0.0093 | KCC2 retest ouab inactive | HEK293 Tl flux2 inconclusive
CCOc1nc(-c2ccccc2)ccc1-c1noc(-c2ccco2)n1	none
Nc1ccc2oc(-c3cccs3)nc2c1	KCC2 mod -3.9 | KCC2 secondary inactive | KCC2 bumet counter inactive | KCC2 sec2 inactive | HEK counter1 inactive | KCC2 retest ouab inactive | HEK293 Tl flux2 inactive
CCCCOc1ccc(Cc2c(Cl)nc(SC)nc2N2CCOCC2)cc1	none
CCOC(=O)C1=C(CN2c3ccccc3CC2C)NC(=O)NC1c1ccccc1 (stereo not drawn)	none
COC(=O)c1sc(S(=O)(=O)Nc2ccc3cn[nH]c3c2)c(C(=O)OC)c1C	none
NC(=O)CSc1ncnc2c1oc1ccccc12	none
Cc1ccc(-n2cc(-c3ccc([N+](=O)[O-])cc3)[nH]c2=S)c(C)c1	KCC2 mod 26 | KCC2 secondary inconclusive | KCC2 bumet counter 0.099 | KCC2 sec2 0.077 | HEK counter1 0.086 | KCC2 retest ouab 0.081 | HEK293 Tl flux2 0.055
Cc1cc(C)nc(NC(=O)CSc2nn(-c3ccccc3)c(=S)s2)n1	none (no result: Yeast lifespan up, BB579 growth dn, WT yeast gro inh, RAM inhibit)
N[C@@H](Cc1ccccc1)c1nnc(SC/C=C/c2ccccc2)o1	none (no result: Yeast lifespan up, BB579 growth dn, WT yeast gro inh, RAM inhibit)
O=c1cc(/N=C/c2coc3cc(Br)ccc3c2=O)[nH]c(=S)[nH]1	KCC2 mod 9.5 (no result: Yeast lifespan up, BB579 growth dn, WT yeast gro inh, RAM inhibit) | KCC2 secondary 0.014 | KCC2 bumet counter 0.045 | KCC2 sec2 inactive | HEK counter1 0.0089 | KCC2 retest ouab inactive | HEK293 Tl flux2 inactive
Cc1cccc(C)c1NC(=O)CSc1nnc(Cn2nnc(-c3ccccc3)n2)n1-c1ccccc1	KCC2 mod -5.3 | KCC2 secondary inactive | KCC2 bumet counter inactive | KCC2 sec2 inactive | HEK counter1 inactive | KCC2 retest ouab inactive | HEK293 Tl flux2 inactive
CC1(C)Cc2c(sc3nc4n(-c5ccccc5)cnn4c(=O)c23)CO1	none (no result: Yeast lifespan up, BB579 growth dn, WT yeast gro inh, RAM inhibit)
S=C(Nc1ccccc1)Nc1ccccc1-n1cccc1	KCC2 mod 8.5 (no result: Yeast lifespan up, BB579 growth dn, WT yeast gro inh, RAM inhibit) | KCC2 secondary 0.014 | KCC2 bumet counter 0.05 | KCC2 sec2 inactive | HEK counter1 0.017 | KCC2 retest ouab inconclusive | HEK293 Tl flux2 0.016
COc1ccc(-c2cc(CNS(=O)(=O)c3ccccc3)on2)cc1	none (no result: Yeast lifespan up, BB579 growth dn)
O=c1cc(/C=C/c2ccccc2)oc2ccccc12	none (no result: KCC2 mod)
